In all, about 200,000 compounds went through this assay and about 2,000 (1%) were called active. Only a selection was taken, and actives are over-represented in it overall. Unmarked numbers belong to inactive results.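 How the source made its calls: active means inhibition above the campaign mean inhibition of all tested compounds plus 3 SD (cut at about 20% in these data); inactive means the rest.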
Biological target: Neuropeptide Y receptor type 1 (Homo sapiens) (UniProt P25929)
Assay: blockers of human neuropeptide Y Y1 receptor – cell-based, primary screen (AID 1040);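 further: 0% = DMSO wells given NPY plus isoproterenol and 100% = isoproterenol alone without NPY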
Settings: HEK293-CNG Y1 cells, membrane potential fluorescence; at 3.6 µM; active compounds read high; NPY at EC95, then isoproterenol
Procedure, shortened: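 System: HEK293 cells with Y1 receptor plus CNG channel / Probe or stimulus: NPY 25 nM then isoproterenol 1 µM plus Ro 20-1724 25 µM / Compound: one concentration, 3.6 µM, in 0.4% DMSO / Schedule: compound incubation 1 h at room temperature, readout 45 min post-stimulation / Measured by: membrane potential fluorescence / Read-out: % inhibition of NPY effect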

Chain of Neuropeptide Y receptor type 1 (Homo sapiens) (P25929 whole entry, looked up): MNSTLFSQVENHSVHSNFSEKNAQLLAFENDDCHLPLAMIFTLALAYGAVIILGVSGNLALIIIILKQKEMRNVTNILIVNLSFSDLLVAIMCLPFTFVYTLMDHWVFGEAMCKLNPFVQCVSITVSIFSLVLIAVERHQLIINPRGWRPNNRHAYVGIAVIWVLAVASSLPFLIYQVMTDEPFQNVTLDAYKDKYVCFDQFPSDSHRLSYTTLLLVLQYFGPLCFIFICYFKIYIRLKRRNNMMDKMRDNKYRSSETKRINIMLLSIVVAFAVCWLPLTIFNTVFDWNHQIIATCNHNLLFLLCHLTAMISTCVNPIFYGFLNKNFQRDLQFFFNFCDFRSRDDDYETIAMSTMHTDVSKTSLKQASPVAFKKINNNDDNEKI

SMILES | inhibition
Cc1ccnc(NC(=O)CCC(=O)N(CC(=O)NCc2ccccc2)Cc2ccco2)c1 | 2.07%
Cn1c(-c2ccccc2)c[n+]2c1CCCCC2 | 6%
O=C(COc1nc2ccccc2nc1N1CCOCC1)NCC(F)(F)F | 3.34%
NS(=O)(=O)c1ccc(CCNC(=O)c2ccc([N+](=O)[O-])cc2[N+](=O)[O-])cc1 | 0.19%
CCOP(=O)(OCC)C(Nc1cccc(C)c1)c1ccc(F)cc1 (stereo not given) | 6.17%
Cc1cccc(NC(=S)Nc2ccc(Br)cc2)c1 | 3.74%
CCCOC(=O)c1[nH]c2c(c1C)C(=O)CC(c1cc(OC)c(OC)c(OC)c1)C2 (stereo not given) | -8.2%
CCC[C@@H]1C[C@@]1(CCC)[C@@H](NC(=O)c1ccccc1)c1ccc(C(=O)OC)cc1 | 6.57%
O=C(NCc1ccco1)c1ccc(NS(=O)(=O)c2cccc([N+](=O)[O-])c2)cc1 | -0.88%
Cc1ccc(OCC(=O)N/N=C\c2ccco2)c(C)c1 | 7.4%
Oc1ccccc1C=NC1CCCCC1N=Cc1ccccc1O (stereo not given) | 4.16%
OCCNCc1cccc(OCc2ccccc2Cl)c1 | 11.2%
COCCNc1nc2nonc2nc1N1CCCC1c1nccs1 (stereo not given) | 0.14%
COc1ccc(C(C[N+](=O)[O-])n2nc(C)cc2C)cc1 (stereo not given) | -2.49%
O=S(=O)(Nc1ccc2cn[nH]c2c1)c1ccccc1 | -1.06%
CCOC1CCCCC1NS(=O)(=O)c1ccc(Cl)cc1 (stereo not given) | 21.4% (active)
O=C(Cc1cccs1)Nc1cccc(-c2nc3ccccc3[nH]2)c1 | 3.86%
O=C(/C=C\c1cn(-c2ccccc2)nc1-c1cccs1)N1CCOCC1 | 4.67%
N#Cc1ccc(N2Cc3ccccc3/C2=N/C(=O)Nc2ccc(Cl)cc2)cc1 | -0.16%
Cc1ccc(S(=O)(=O)CC(=O)Nc2c(C)n(C)n(-c3ccccc3)c2=O)cc1 | 1%

SMILES | inhibition
COc1ccc(C(=O)NN2C(=O)C3C(c4ccccc4)C=CC(c4ccccc4)C3C2=O)cc1 (stereo not given) | 11.3%
Nc1nonc1-c1nc2ccccc2n1Cc1ccc(F)cc1 | 33.9% (active)
Cc1cccc2cc(CN(Cc3ccc4c(c3)OCO4)Cc3nnnn3C3CCCC3)c(=O)[nH]c12 | -4.12%
Cc1ccc(-n2nc3cc(C)c(NC(=O)c4cccnc4)cc3n2)cc1 | -4.27%
Cc1nonc1C(=O)N/N=C/c1ccc(O)cc1 | -0.92%
Cc1ccc2nc(-c3ccc(NC(=O)CN(C)S(=O)(=O)c4ccccc4)cc3)sc2c1 | -3.73%
CC1CN(CCCOc2ccccc2-c2ccccc2)CC(C)O1 (stereo not given) | 24.5% (active)
O=C(C1CCCN1S(=O)(=O)c1ccc(Br)cc1)N1CCOCC1 (stereo not given) | -0.15%
CCC(=O)Nc1cccc(NC(=O)CSc2nnnn2C2CCCC2)c1 | 3.57%
CC(C)Oc1ccccc1C(=O)NC(CO)C(=O)O (stereo not given) | -2.02%
CCN(CCCNC(=O)CSc1cc(=O)n(C)c2cc(Cl)ccc12)Cc1ccccc1 | 1.58%
O=C(O)c1ccc(/C=N/NC(=S)NCc2ccccc2)cc1 | 4.72%
CC(NC(=O)COC(=O)C1CCN(S(=O)(=O)c2ccccc2C(F)(F)F)CC1)c1ccccc1 (stereo not given) | -0.58%
CCCOC(=O)c1[nH]c2c(c1C)C(=O)CC(c1cccs1)C2 (stereo not given) | 33.9% (active)
CCOC(=O)Nc1ccccc1N1C(=O)c2ccccc2C1=O | -3.15%
CC(Nc1nc(N2CCOCC2)nc2ccccc12)c1ccccc1 (stereo not given) | 8.28%
CC1COc2ccccc2N1C(=O)c1cccnc1Cl (stereo not given) | 1.41%
OCCC1CN(Cc2cnc(-c3ccccc3)s2)CCN1CCc1ccccc1 (stereo not given) | -0.62%
CCOCCCNCc1cc(Br)ccc1OCC | 11.8%
Cc1ccc(S(=O)(=O)NCCSc2ccccc2)cc1[N+](=O)[O-] | 20.1%

SMILES | inhibition
CCCN(CC(=O)Nc1ccc(C(N)=O)cc1)CC(=O)Nc1ccccc1C | -0.18%
CC(C)C(c1nnnn1C1CCCC1)N1CCN(c2ccccc2F)CC1 (stereo not given) | 10.8%
O=C(c1cccc(C(=O)N2CCc3ccccc32)n1)N1CCc2ccccc21 | 10.5%
O=C(CSc1nnnn1-c1ccc2c(c1)CCC2)Nc1ccc2c(c1)OCCO2 | 6.81%
CN(C)CCNC(=O)Cc1ccc([N+](=O)[O-])cc1 | -2.56%
CCCC(=O)Nc1nc2ccc(NC(=O)c3cccnc3)cc2s1 | 2.46%
NC(N)=N/N=C/c1ccc(OCc2ccc(Cl)cc2Cl)cc1 | 22.1% (active)
CCOC(=O)c1cnn(Cc2ccccc2Cl)c1N | -2.37%
Nc1nonc1-c1nc2ccccc2n1CCC(=O)O | 2.11%
Nc1nc(SCC(=O)NNc2c(Cl)cc(Cl)cc2Cl)n[nH]1 | 8.35%
CCOC(=O)C1CCN(C(=O)/C=C/c2cc(OC)c(OC)c(OC)c2)CC1 | -1.4%
C/C(=N\N)c1c(-c2ccccc2)c2cc(Br)ccc2[nH]c1=O | -0.69%
CCOc1ccc(S(=O)(=O)NCCSc2ccccc2)cc1 | 28.4% (active)
CC(Oc1ccc(Cl)cc1)C(=O)OCC(=O)Nc1ncc(Cl)cc1Cl (stereo not given) | 2.64%
CC(=O)NCCC(=O)Nc1nc(C)c(Cc2ccc3c(c2)OCO3)s1 | 3.53%
CCC(c1nnnn1C1CCCC1)N(Cc1cccs1)Cc1cc2cccc(C)c2[nH]c1=O (stereo not given) | 20.4% (active)
CCOC(=O)N1CCN(C(=S)Nc2ccc(C)cc2C)CC1 | 3.77%
O=C(Nc1ccc2ccccc2c1)/C(=C/c1cccc(Br)c1)NC(=O)c1ccco1 | 7.08%
O=C(c1cc(-c2ccc(O)cc2)on1)N1CCCc2ccccc21 | 25.5% (active)
CCCC(=O)Nc1nc2ccc(NC(=O)c3c(F)c(F)c(OC)c(F)c3F)cc2s1 | 33.9% (active)
